# According to article PMC12398706 (ACS chemical neuroscience, 2025):
# Where a name gives a salt, the structure may show the parent alone. Read-outs that look alike come from different tables or passages of the source.
# Experiments:
# adrenergic receptors = test: NIMH PDSP radioligand binding, adrenergic receptors; details: 10 μM; N = 1 in quadruplicate
# Method in brief: (§1)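 Outsourced screen run by the NIMH Psychoactive Drug Screening Program across a broad target panel. Test compound at 10 μM; read-out was % inhibition of binding of a radiolabelled ligand specific to each target. Single experiment (N = 1) run in quadruplicate, with the averaged value reported.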
# H1 = H1 (Homo sapiens, UniProt P35367); test: NIMH PDSP radioligand binding, H1; details: 10 μM; N = 1 in quadruplicate
# Chain of H1 (P35367 whole entry): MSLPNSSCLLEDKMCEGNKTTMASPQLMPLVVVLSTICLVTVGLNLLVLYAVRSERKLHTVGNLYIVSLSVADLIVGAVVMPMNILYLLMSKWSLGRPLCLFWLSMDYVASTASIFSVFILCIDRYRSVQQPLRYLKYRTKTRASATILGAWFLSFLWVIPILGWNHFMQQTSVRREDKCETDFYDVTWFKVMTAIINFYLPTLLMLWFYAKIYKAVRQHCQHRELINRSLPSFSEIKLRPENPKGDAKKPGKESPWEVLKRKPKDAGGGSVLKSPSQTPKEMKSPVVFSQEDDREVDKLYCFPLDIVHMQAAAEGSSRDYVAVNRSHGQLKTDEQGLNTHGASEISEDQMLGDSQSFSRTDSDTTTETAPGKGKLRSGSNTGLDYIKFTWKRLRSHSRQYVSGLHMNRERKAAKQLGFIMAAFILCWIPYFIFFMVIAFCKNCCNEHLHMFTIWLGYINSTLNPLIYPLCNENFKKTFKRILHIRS
# Method in brief: as §1
# SERT [1] = target: T1, SERT (Homo sapiens, UniProt P31645); assay type: cell-based
# sigma 1 = test: NIMH PDSP radioligand binding, sigma 1; details: 10 μM; N = 1 in quadruplicate
# Method in brief: as §1
# 5-HT2B = 5-HT2B (Homo sapiens, UniProt P41595); test: NIMH PDSP radioligand binding, 5-HT2B; details: 10 μM; N = 1 in quadruplicate
# Chain of 5-HT2B (P41595 whole entry, species assumed): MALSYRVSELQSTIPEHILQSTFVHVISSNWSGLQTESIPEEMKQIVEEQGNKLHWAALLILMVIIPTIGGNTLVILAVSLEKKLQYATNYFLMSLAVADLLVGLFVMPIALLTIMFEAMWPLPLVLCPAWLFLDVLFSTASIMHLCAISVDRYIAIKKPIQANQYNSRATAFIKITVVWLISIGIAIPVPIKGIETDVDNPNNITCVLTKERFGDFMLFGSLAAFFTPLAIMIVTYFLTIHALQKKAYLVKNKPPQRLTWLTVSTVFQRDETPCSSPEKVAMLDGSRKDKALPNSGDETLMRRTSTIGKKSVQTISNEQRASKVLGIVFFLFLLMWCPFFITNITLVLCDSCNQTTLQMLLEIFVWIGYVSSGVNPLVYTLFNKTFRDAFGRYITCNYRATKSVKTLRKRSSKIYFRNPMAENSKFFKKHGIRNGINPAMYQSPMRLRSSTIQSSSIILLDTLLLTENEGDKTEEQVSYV
# Method in brief: as §1
# sigma 2 = test: NIMH PDSP radioligand binding, sigma 2; details: 10 μM; N = 1 in quadruplicate
# Method in brief: as §1
# 5-HT3 receptors = target: T2, 5-HT3 receptors (Homo sapiens, UniProt P46098); test: NIMH PDSP radioligand binding, 5-HT3; details: 10 μM; N = 1 in quadruplicate
# T2 sequence (P46098 24-478): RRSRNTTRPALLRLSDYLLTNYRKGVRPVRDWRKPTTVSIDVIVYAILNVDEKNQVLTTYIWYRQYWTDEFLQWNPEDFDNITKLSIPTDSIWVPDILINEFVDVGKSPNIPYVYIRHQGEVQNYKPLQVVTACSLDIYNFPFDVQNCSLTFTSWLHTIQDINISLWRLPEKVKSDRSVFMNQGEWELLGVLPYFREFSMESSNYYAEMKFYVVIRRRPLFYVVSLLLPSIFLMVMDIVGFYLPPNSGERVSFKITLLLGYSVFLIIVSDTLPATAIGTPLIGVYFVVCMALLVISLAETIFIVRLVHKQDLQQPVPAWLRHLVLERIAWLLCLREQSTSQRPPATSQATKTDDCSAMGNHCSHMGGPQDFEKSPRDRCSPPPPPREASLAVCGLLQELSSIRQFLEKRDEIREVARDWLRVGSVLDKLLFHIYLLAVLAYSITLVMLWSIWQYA
# Method in brief: as §1
# SERT [2] = target: T1, SERT; test: NIMH PDSP radioligand binding, SERT; details: 10 μM; N = 1 in quadruplicate
# SERT [3] = target: T1, SERT; test: SERT efflux assay; assay type: cell-based; details: for SERT efflux, single concentration: 10 μM, normalized to vehicle (0.1% DMSO = 0%) and 100 μM PCA = 100%
# Method in brief: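 hSERT-N1-pEYFP transfected (0.1 μg/well) into HEK293T cells (DMEM, 10% FBS) at seeding, 24 h before assay. In HBSS with 2 mM MgCl2, 2 mM CaCl2 and 5 mM HEPES at 37 °C, cells were loaded with 40 nM [3H]5-HT for 20 min, washed, then exposed 20 min to test compound (final 10 μM–1 nM, 0.1% DMSO). After washing and NaOH lysis, retained radioactivity was scintillation-counted. EC50/Span came from three-parameter log(agonist)-response fits.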
# NET = NET (Homo sapiens, UniProt P23975); test: NIMH PDSP radioligand binding, NET; details: 10 μM; N = 1 in quadruplicate
# Chain of NET (P23975 whole entry): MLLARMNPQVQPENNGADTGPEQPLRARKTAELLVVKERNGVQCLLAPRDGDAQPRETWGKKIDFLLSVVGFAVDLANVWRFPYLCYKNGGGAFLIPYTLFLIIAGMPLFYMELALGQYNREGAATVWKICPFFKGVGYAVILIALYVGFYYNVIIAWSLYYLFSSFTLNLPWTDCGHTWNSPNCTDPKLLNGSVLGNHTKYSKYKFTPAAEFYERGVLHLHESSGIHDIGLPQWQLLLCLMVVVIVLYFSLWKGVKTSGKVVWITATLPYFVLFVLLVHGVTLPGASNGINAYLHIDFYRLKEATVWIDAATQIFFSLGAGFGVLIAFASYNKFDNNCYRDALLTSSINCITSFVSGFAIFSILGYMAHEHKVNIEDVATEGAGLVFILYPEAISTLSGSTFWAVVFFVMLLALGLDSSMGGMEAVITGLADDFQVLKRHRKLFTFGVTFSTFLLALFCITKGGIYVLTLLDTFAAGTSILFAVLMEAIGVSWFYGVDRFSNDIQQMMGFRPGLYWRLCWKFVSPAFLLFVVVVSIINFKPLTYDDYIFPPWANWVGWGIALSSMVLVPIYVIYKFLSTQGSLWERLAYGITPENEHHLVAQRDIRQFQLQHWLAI
# Method in brief: as §1
# DAT = DAT (Homo sapiens, UniProt Q01959); test: NIMH PDSP radioligand binding, DAT; details: 10 μM; N = 1 in quadruplicate
# Chain of DAT (Q01959 whole entry, species assumed): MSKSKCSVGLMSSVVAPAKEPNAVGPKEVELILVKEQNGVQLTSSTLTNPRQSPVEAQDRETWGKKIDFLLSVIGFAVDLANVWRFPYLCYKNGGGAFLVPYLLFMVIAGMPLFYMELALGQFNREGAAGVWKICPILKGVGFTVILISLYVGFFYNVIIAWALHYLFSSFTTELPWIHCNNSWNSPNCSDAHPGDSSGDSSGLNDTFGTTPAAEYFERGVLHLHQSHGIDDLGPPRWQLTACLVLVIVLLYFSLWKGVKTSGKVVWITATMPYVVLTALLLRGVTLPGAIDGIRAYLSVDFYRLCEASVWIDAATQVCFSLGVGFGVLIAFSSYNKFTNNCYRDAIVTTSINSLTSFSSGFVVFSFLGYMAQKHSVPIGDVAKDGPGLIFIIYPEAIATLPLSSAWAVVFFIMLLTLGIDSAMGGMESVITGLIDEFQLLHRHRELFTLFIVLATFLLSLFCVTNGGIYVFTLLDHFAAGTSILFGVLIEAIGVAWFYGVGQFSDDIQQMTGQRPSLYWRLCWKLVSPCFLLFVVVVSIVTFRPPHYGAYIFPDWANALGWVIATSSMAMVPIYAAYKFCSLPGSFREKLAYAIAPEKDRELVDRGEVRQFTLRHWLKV
# Method in brief: as §1
# SERT-PG^601,602AA = SERT-PG^601,602AA (Homo sapiens, UniProt P31645, G602A/P601A); test: SERT pharmacochaperoning assay; assay type: cell-based; details: 20 μM, 24 h; normalized to vehicle (0.2% DMSO = 0%) and 20 μM noribogaine = 100%
# Method in brief: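 HEK293T cells (DMEM, 10% FBS) were transfected at seeding with the misfolding SERT-PG601,602AA plasmid (0.1 μg/well) and kept overnight at 37 °C, 5% CO2. They were then exposed 24 h to test compound at a final 20 μM (0.2% DMSO) in fresh medium. Four 10-min washes with supplemented HBSS preceded 10-min uptake of 40 nM [3H]5-HT. Cells were washed, lysed in 10 mM NaOH and scintillation-counted.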
# SERT [4] = target: T1, SERT; details: cited from earlier work
# SERT [5] = target: T1, SERT; details: cocaine 10 μM; value taken from a previous report; cited from earlier work
# serotonin uptake = details: cited from earlier work
# SERT [6] = target: T1, SERT; details: cited from earlier work; remark: listed apart in the source
# [7] = concentration-response, compared to UCD0184
Structure (SMILES),% inhibition of radioligand binding at adrenergic receptors (in words) (adrenergic receptors),% inhibition of radioligand binding at H1 (in words) (H1),% inhibition of radioligand binding at sigma 1 (in words) (sigma 1),% inhibition of radioligand binding at 5-HT2B (in words) (5-HT2B),% inhibition of radioligand binding at sigma 2 (in words) (sigma 2),% inhibition of radioligand binding at 5-HT3 (in words) (5-HT3 receptors),% inhibition of radioligand binding at SERT (in words) (SERT [2]),% inhibition of radioligand binding at NET (in words) (NET),% inhibition of radioligand binding at DAT (in words) (DAT),"SERT inhibition, single concentration (SERT [1])","SERT efflux, single concentration (SERT [3]; HEK293T)",also measured
CN1C2C=C(c3c[nH]c4ccc(F)cc34)CC1CC2 (centres unmarked) [UCD0093],potent ligands,potent ligands,potent ligands,potent ligands,potent ligands,high affinity,substantial binding,potent ligands,potent ligands,–,–,SERT inhibition potency and efficacy (in words) (SERT [1]; [7]): drastically increased SERT inhibition potency; SERT efflux potency and efficacy (in words) (SERT [3]; [7]): minimal effect on SERT efflux
CN1C2C=C(c3c[nH]c4ccccc34)CC1CC2 (centres unmarked) [UCD0184],potent ligands,potent ligands,potent ligands,potent ligands,potent ligands,high affinity,substantial binding,potent ligands,potent ligands,near full inhibition,appreciable 5-HT efflux,"SERT inhibition Span (Emax) (SERT [1]): 105%; EC50 (SERT [1]; read-out: SERT inhibition EC50, concentration-response, HEK293T): 1100 nM; SERT pharmacochaperoning efficacy compared to noribogaine (SERT-PG^601,602AA): did not act as a SERT pharmacochaperone; selectivity for SERT over DAT (SERT [4]): approximately 10 fold; selectivity for SERT over NET (SERT [4]): ~100 fold; type of serotonin releasing agent (SRA): full or partial (SERT [3]; SERT-transfected HEK293T cells): full; SERT efflux Span (Emax) (SERT [3]; concentration-response, normalized to vehicle 0% and 100 μM PCA 100%): 75.1%; EC50 (SERT [3]; read-out: SERT efflux EC50, concentration-response, HEK293T): 582 nM"
"COC(=O)[C@H]1[C@@H](OC(=O)c2ccccc2)C[C@@H]2CC[C@H]1N2C [cocaine, (−)-cocaine hydrochloride]",–,–,–,–,–,–,–,–,–,–,–,"SERT inhibition, single concentration (SERT [5]): ~ 50%"
"CN1[C@@H]2C[C@@H](OC(=O)[C@H](CO)c3ccccc3)C[C@H]1[C@@H]1O[C@@H]12 [scopolamine, scopolamine hydrobromide trihydrate, reference compound]",–,–,–,–,–,–,–,–,–,meaningful levels of SERT inhibition,–,–
CN1C2CCC1CC(OC(=O)c1ccccc1)C2 (centres unmarked) [tropacocaine],–,–,–,–,–,–,–,–,–,–,no effect,serotonin uptake inhibition activity relative to cocaine (in words) (serotonin uptake): reduced activity relative to cocaine; SERT binding affinity relative to cocaine (in words) (SERT [6]): reduced activity relative to cocaine
